# The source made the active and inactive calls. The calls are words filed in the database; no cut-off is given here.
# Columns and labels:
# [1] = system: Rattus norvegicus; experiment: Antilipidemic activity in 48-hrs starved normal Sprague-Dawley rat model assessed as plasma cholesterol level at 0.124 mmol/kg, po (reference value: 88.7 +/- 6.9 mg/dL); type: functional
# [2] = system: Rattus norvegicus; experiment: Antilipidemic activity in 48-hrs starved normal Sprague-Dawley rat model assessed as plasma triglyceride level at 0.124 mmol/kg, po (reference value: 20.8 +/- 5.5 mg/dL); type: functional
# [3] = system: Rattus norvegicus; experiment: Antilipidemic activity in normal Sprague-Dawley rat assessed at 0.4 mmol/kg, po bid for 7 days; type: functional, organism-based
# [4] = Drug metabolism in Sprague-Dawley rat serum assessed as esterase-mediated hydrolysis measured after 5 mins; type: ADME, cell-free
# In short: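 Pooled serum from ether-anesthetized male Sprague-Dawley rats (300–350 g; aortic blood with EDTA). 0.1 mL of 0.05 M ethanolic stock added to 6.0 mL serum, 37 °C with shaking; samples at 0, 5, 10, 30, 60 min extracted into isooctane–EtOH (95:5) with saturated NaCl; loss of parent read at 250 nm.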
# [5] = Drug metabolism in Ringer bicarbonate buffer assessed as hydrolysis at pH 7.4 measured after 60 mins; type: physicochemical; conditions: read-out: Drug metabolism
# In short: (§1)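 Nonenzymatic hydrolysis: 0.1 mL of 0.05 M ethanolic stock added to 6.0 mL Ringer bicarbonate buffer, pH 7.4, 37 °C with shaking. Aliquots at 0–60 min extracted into isooctane–EtOH (95:5) with saturated NaCl; disappearance of parent tracked at 250 nm.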
# [6] = system: Rattus norvegicus; experiment: Antilipidemic activity in sucrose-fed Sprague-Dawley rat assessed as serum triglyceride level at 0.4 mmol/kg, po bid for 7 days measured on day 0 (reference value: 157.1 +/- 77.8 mg/dL); type: functional
# [7] = system: Rattus norvegicus; experiment: Antilipidemic activity in sucrose-fed Sprague-Dawley rat assessed as serum cholesterol level at 0.4 mmol/kg, po bid for 7 days measured on day 0 (reference value: 69 +/- 9 mg/dL); type: functional
# [8] = system: Rattus norvegicus; experiment: Antilipidemic activity in sucrose-fed Sprague-Dawley rat assessed as serum cholesterol level at 0.4 mmol/kg, po bid for 7 days measured on day 7 (reference value: 92 +/- 22 mg/dL); type: functional
# [9] = system: Rattus norvegicus; experiment: Antilipidemic activity in sucrose-fed Sprague-Dawley rat assessed as serum triglyceride level at 0.4 mmol/kg, po bid for 7 days measured on day 7 (reference value: 115.6 +/- 19.4 mg/dL); type: functional
# [10] = system: Rattus norvegicus; experiment: Modulation of cholesterol level in sucrose-fed Sprague-Dawley rat liver at 0.4 mmol/kg, po bid for 7 days (reference value: 1.81 to 2.17 mg/g); type: functional
# [11] = system: Rattus norvegicus; experiment: Modulation of triglyceride level in sucrose-fed Sprague-Dawley rat liver at 0.4 mmol/kg, po bid for 7 days (reference value: 7.26 to 8.29 mg/g); type: functional
# [12] = system: Rattus norvegicus; experiment: Modulation of HMG-CoA reductase activity in sucrose-fed Sprague-Dawley rat liver assessed as mevalonic acid formation using DL-3-hydroxy-3-methylglutaryl-3-14C-CoA as substrate at 0.4 mmol/kg, po bid for 7 days (reference value: 8.27 to 8.3 nmol/mg/hr); type: functional
# [13] = system: Rattus norvegicus; experiment: Modulation of liver to body weight ratio in sucrose-fed Sprague-Dawley rat at 0.4 mmol/kg, po bid for 7 days (reference value: 3.88 to 4.06%); type: functional
# [14] = system: Rattus norvegicus; experiment: Modulation of liver weight in sucrose-fed Sprague-Dawley rat at 0.4 mmol/kg, po bid for 7 days (reference value: 11.30 to 13.16 gms); type: functional
# [15] = system: Rattus norvegicus; experiment: Modulation of liver microsomal protein level in sucrose-fed Sprague-Dawley rat at 0.4 mmol/kg, po bid for 7 days measured per gm of tissue (reference value: 25.0 to 27.2 mg); type: functional
# [16] = system: Rattus norvegicus; experiment: Modulation of ethylmorphine N-demethylase activity in sucrose-fed Sprague-Dawley rat liver microsomes assessed as formaldehyde formation using ethylmorphine as substrate at 0.4 mmol/kg, po bid for 7 days (reference value: 6.40 to 9.36 nmol/mg/min); type: functional
# [17] = system: Rattus norvegicus; experiment: Modulation of cytochrome b5 activity in sucrose-fed Sprague-Dawley rat liver microsomes at 0.4 mmol/kg, po bid for 7 days measured per mg of protein (reference value: 0.185 to 0.213 nmol); type: functional
# In short: (§2)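 Sucrose-fed male rats dosed orally 0.4 mmol/kg twice daily for 7 days, controls vehicle; livers taken under ether anesthesia, microsomes prepared. Cytochrome P-450 and b5 estimated by the Kinoshita–Horie procedure, per mg microsomal protein. Mean ± SD, n = 5; Student's t test.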
# [18] = system: Rattus norvegicus; experiment: Modulation of cytochrome-P450 activity in sucrose-fed Sprague-Dawley rat liver microsomes at 0.4 mmol/kg, po bid for 7 days measured per mg of protein (reference value: 0.477 to 0.593 nmol); type: functional; in short: as §2
# [19] = system: Rattus norvegicus; experiment: Modulation of NADPH-cytochrome c reductase activity in sucrose-fed Sprague-Dawley rat liver microsomes assessed as cytochrome c reduction at 0.4 mmol/kg, po bid for 7 days (reference value: 202.5 +/- 27.9 nmol/mg/min); type: functional
# [20] = system: Rattus norvegicus; experiment: Antilipidemic activity in Triton WR-1339-induced hyperlipidemic Sprague-Dawley rat model assessed as plasma cholesterol level at 0.124 mmol/kg, po (reference value: 166 +/- 17.8 mg/dL)
# [21] = system: Rattus norvegicus; experiment: Antilipidemic activity in Triton WR-1339-induced hyperlipidemic Sprague-Dawley rat model assessed as plasma triglyceride level at 0.124 mmol/kg, po (reference value: 98.5 +/- 16.9 mg/dL)
# [22] = system: Rattus norvegicus; experiment: Modulation of triglyceride level in sucrose-fed Sprague-Dawley rat liver at 0.4 mmol/kg, po bid for 7 days (reference value: 8.29 +/- 2.24 mg/g); type: functional
# [23] = system: Rattus norvegicus; experiment: Modulation of HMG-CoA reductase activity in sucrose-fed Sprague-Dawley rat liver assessed as mevalonic acid formation using DL-3-hydroxy-3-methylglutaryl-3-14C-CoA as substrate at 0.4 mmol/kg, po bid for 7 days (reference value: 8.27 +/- 1.18 nmol/mg/hr); type: functional
# [24] = system: Rattus norvegicus; experiment: Modulation of liver to body weight ratio in sucrose-fed Sprague-Dawley rat at 0.4 mmol/kg, po bid for 7 days (reference value: 4.06 +/- 0.25%); type: functional
# [25] = system: Rattus norvegicus; experiment: Modulation of liver weight in sucrose-fed Sprague-Dawley rat at 0.4 mmol/kg, po bid for 7 days (reference value: 13.16 +/- 0.61 gms); type: functional
# [26] = system: Rattus norvegicus; experiment: Modulation of liver microsomal protein level in sucrose-fed Sprague-Dawley rat at 0.4 mmol/kg, po bid for 7 days measured per gm of tissue (reference value: 25.0 +/- 2.5 mg); type: functional
# [27] = system: Rattus norvegicus; experiment: Modulation of ethylmorphine N-demethylase activity in sucrose-fed Sprague-Dawley rat liver microsomes assessed as formaldehyde formation using ethylmorphine as substrate at 0.4 mmol/kg, po bid for 7 days (reference value: 9.36 +/- 0.50 nmol/mg/min); type: functional
# [28] = system: Rattus norvegicus; experiment: Modulation of cytochrome b5 activity in sucrose-fed Sprague-Dawley rat liver microsomes at 0.4 mmol/kg, po bid for 7 days measured per mg of protein (reference value: 0.213 +/- 0.032 nmol); type: functional; in short: as §2
# [29] = system: Rattus norvegicus; experiment: Modulation of cytochrome-P450 activity in sucrose-fed Sprague-Dawley rat liver microsomes at 0.4 mmol/kg, po bid for 7 days measured per mg of protein (reference value: 0.593 +/- 0.059 nmol); type: functional; in short: as §2
# [30] = system: Rattus norvegicus; experiment: Antilipidemic activity in normal Sprague-Dawley rat assessed as serum cholesterol level at 0.4 mmol/kg, po bid for 7 days (reference value: 59.1 to 81.6 mg/dL); type: functional
# In short: (§3)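 Normal male Sprague-Dawley rats dosed orally twice daily, 0.4 mmol/kg […], for 7 days; controls received vehicle. Serum cholesterol and triglycerides measured at end of treatment; two separate experiments. Mean ± SD, n = 5; Student's t test vs control.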
# [31] = system: Rattus norvegicus; experiment: Antilipidemic activity in normal Sprague-Dawley rat assessed as serum triglyceride level at 0.4 mmol/kg, po bid for 7 days (reference value: 61.2 to 69.1 mg/dL); type: functional; in short: as §3
# [32] = system: Rattus norvegicus; experiment: Modulation of cholesterol level in normal Sprague-Dawley rat liver at 0.4 mmol/kg, po bid for 7 days (reference value: 2.73 to 3.28 mg/g); type: functional
# [33] = system: Rattus norvegicus; experiment: Modulation of triglyceride level in normal Sprague-Dawley rat liver at 0.4 mmol/kg, po bid for 7 days (reference value: 2.73 to 3.36 mg/g); type: functional
# [34] = system: Rattus norvegicus; experiment: Modulation of HMG-CoA reductase activity in normal Sprague-Dawley rat liver assessed as mevalonic acid formation using DL-3-hydroxy-3-methylglutaryl-3-14C-CoA as substrate at 0.4 mmol/kg, po bid for 7 days (reference value: 49.1 +/- 6.7 nmol/mg/hr); type: functional
# [35] = system: Rattus norvegicus; experiment: Modulation of liver to body weight ratio in normal Sprague-Dawley rat at 0.4 mmol/kg, po bid for 7 days (reference value: 4.21 to 4.59%); type: functional
# [36] = system: Rattus norvegicus; experiment: Modulation of liver weight in normal Sprague-Dawley rat at 0.4 mmol/kg, po bid for 7 days (reference value: 6.73 to 8.71 gms); type: functional
# [37] = system: Rattus norvegicus; experiment: Modulation of liver microsomal protein level in normal Sprague-Dawley rat at 0.4 mmol/kg, po bid for 7 days measured per gm of tissue (reference value: 25.4 to 29.0 mg); type: functional
# [38] = Drug metabolism in Sprague-Dawley rat serum assessed as esterase-mediated hydrolysis at 0.05 M measured after 5 mins; type: ADME, cell-free; conditions: read-out: Drug metabolism
# [39] = Drug metabolism in Ringer bicarbonate buffer assessed as hydrolysis at 0.05 M at pH 7.4 measured after 60 mins; type: physicochemical; in short: as §1
# [40] = system: Rattus norvegicus; experiment: Antilipidemic activity in 48-hrs starved normal Sprague-Dawley rat model assessed as plasma cholesterol level at 0.124 mmol/kg, po (reference value: 90.1 +/- 8.8 mg/dL); type: functional
# [41] = system: Rattus norvegicus; experiment: Antilipidemic activity in 48-hrs starved normal Sprague-Dawley rat model assessed as plasma triglyceride level at 0.124 mmol/kg, po (reference value: 20.9 +/- 11.3 mg/dL); type: functional
# [42] = system: Rattus norvegicus; experiment: Modulation of cholesterol level in sucrose-fed Sprague-Dawley rat liver at 0.4 mmol/kg, po bid for 7 days (reference value: 2.17 +/- 0.26 mg/g); type: functional
# [43] = system: Rattus norvegicus; experiment: Antilipidemic activity in Triton WR-1339-induced hyperlipidemic Sprague-Dawley rat model assessed as plasma cholesterol level at 0.124 mmol/kg, po (reference value: 183 +/- 101 mg/dL)
# [44] = system: Rattus norvegicus; experiment: Antilipidemic activity in Triton WR-1339-induced hyperlipidemic Sprague-Dawley rat model assessed as plasma triglyceride level at 0.124 mmol/kg, po (reference value: 156 +/- 184 mg/dL)
structure (smiles),measurement,setting,value
CCOC(=O)C(C)(C)Oc1ccc(Cl)cc1 [CLOFIBRATE],Activity,[1],87 mg/dL
same,Activity,[2],24.1 mg/dL
same,Activity,[3],Active
same,metabolised at 5 min,[4],> 90%
same,degraded at 1 h,[5],< 20%
same,Activity,[6],153 mg/dL
same,Activity,[7],74 mg/dL
same,Activity,[8],36 mg/dL
same,Activity,[9],50.2 mg/dL
same,Activity,[10],1.76 mg/g
same,Activity,[11],3.05 mg/g
same,Activity,[12],2.7 nmol/mg/h
same,Activity,[13],5.01%
same,Activity,[14],14.32 g
same,Activity,[15],29.2 mg
same,Activity,[16],7.91 nmol/mg/min
same,Activity,[17],0.169 nmol
same,Activity,[18],0.806 nmol
same,Activity,[19],308.3 nmol/mg/min
same,Activity,[20],93.2 mg/dL
same,Activity,[21],22.3 mg/dL
O=C1OCCC12Cc1cc(Cl)ccc1O2 (stereo not drawn),Activity,[22],10.02 mg/g
same,Activity,[23],7.1 nmol/mg/h
same,Activity,[24],4.18%
same,Activity,[25],13.16 g
same,Activity,[26],27.8 mg
same,Activity,[27],9.8 nmol/mg/min
same,Activity,[28],0.173 nmol
same,Activity,[29],0.55 nmol
same,Activity,[30],58.6 mg/dL
same,Activity,[31],66.5 mg/dL
same,Activity,[32],3.18 mg/g
same,Activity,[33],3.17 mg/g
same,Activity,[34],45 nmol/mg/h
same,Activity,[35],4.5%
same,Activity,[36],7.87 g
same,Activity,[37],27.3 mg
same,metabolised at 5 min,[38],> 90%
same,degraded at 1 h,[39],< 20%
same,Activity,[6],142 mg/dL
same,Activity,[40],91.8 mg/dL
same,Activity,[7],67 mg/dL
same,Activity,[41],18.5 mg/dL
same,Activity,[8],103 mg/dL
same,Activity,[9],121.5 mg/dL
same,Activity,[42],2.32 mg/g
same,Activity,[43],131 mg/dL
same,Activity,[44],20.6 mg/dL

# Reference: ChEMBL document CHEMBL3244279, “Synthesis and pharmacological evaluation of a clofibrate-related tricyclic spirolactone, 5-chloro-4',5-dihydrospiro[benzofuran-2(3H),3'(2'H)-furan]-2'-one” (J Med Chem, 1978)
